Laboratory results published in ChEMBL document CHEMBL5303300, “EUbOPEN Chemogenomics Library - Multiplex” (2023).
Several values for one entry are separate records, joined by “and”; a condition that tells them apart may be missing. Identical values can stand only once.

Legend:
Assay type in all cases: toxicity, cell-based
[1] = test system: Fibroblast; assay: Multiplex assay against human fibroblast; conditions: number of replicates 2
Summary of the method: (§1)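 Live cells were stained at seeding with Hoechst33342, BioTracker Green Microtubule Cytoskeleton Dye, MitoTracker Red and Annexin V Alexa Fluor 680, then imaged on a CQ1 microscope at 37°C and 5% CO2 after compound addition. CellPathfinder machine-learning gating split cells into Hoechst high-intensity objects or normal cells. Normal cells were split into healthy, pyknosed or fragmented nuclei, and pyknosed cells into mitotic or apoptotic. Tubulin, mitochondrial-mass and membrane-permeability phenotypes are per cents of healthy-nucleus cells.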

[2] = test system: HEK-293T; assay: Multiplex assay against HEK293T; conditions: human, number of replicates 2; summary of the method: as §1
[3] = test system: U2OS; assay: Multiplex assay against U2OS; conditions: human, number of replicates 2; summary of the method: as §1
[4] = 12 h, 1 µM, compound concentration 1 uM
[5] = 12 h, 10 µM, compound concentration 10 uM
[6] = 24 h, 1 µM, compound concentration 1 uM
[7] = 24 h, 10 µM, compound concentration 10 uM
[8] = 48 h, 1 µM, compound concentration 1 uM
[9] = 48 h, 10 µM, compound concentration 10 uM

## COc1cc(N(C)c2ccnc3ccc(C(F)(F)F)cc23)cc(OC)c1OC
[1]; [4]
  Population Apoptotic (%): 43% and 38%
  Population Fragmented Nuclei (%): 7% and 10%
  Population Healthy Nuclei (%): 68% and 65%
  Population Hoechst High Intensity Objects (%): 0%
  Population Membrane Permeable-Phenotype (%): 10% and 7%
  Population Mitochondria Different-Phenotype (%): 0%
  Population Mitotic Cells (%): 56% and 61%
  Population Normal (%): 100% and 99%
  Population Pyknosed Nuclei (%): 23% and 24%
  Population Tubulin-Different-Phenotype (%): 21% and 18%
  Total Cell Count: 216 and 225
[1]; [5]
  Population Apoptotic (%): 48% and 39%
  Population Fragmented Nuclei (%): 6% and 11%
  Population Healthy Nuclei (%): 77% and 63%
  Population Hoechst High Intensity Objects (%): 0%
  Population Membrane Permeable-Phenotype (%): 4% and 9%
  Population Mitochondria Different-Phenotype (%): 5% and 4%
  Population Mitotic Cells (%): 51% and 60%
  Population Normal (%): 100%
  Population Pyknosed Nuclei (%): 15% and 24%
  Population Tubulin-Different-Phenotype (%): 33% and 40%
  Total Cell Count: 175 and 219
[1]; [6]
  Population Apoptotic (%): 48% and 50%
  Population Fragmented Nuclei (%): 7% and 13%
  Population Healthy Nuclei (%): 69% and 59%
  Population Hoechst High Intensity Objects (%): 0%
  Population Membrane Permeable-Phenotype (%): 8% and 4%
  Population Mitochondria Different-Phenotype (%): 1%
  Population Mitotic Cells (%): 51% and 49%
  Population Normal (%): 100% and 99%
  Population Pyknosed Nuclei (%): 23% and 27%
  Population Tubulin-Different-Phenotype (%): 24% and 14%
  Total Cell Count: 229 and 213
[1]; [7]
  Population Apoptotic (%): 60% and 54%
  Population Fragmented Nuclei (%): 9% and 12%
  Population Healthy Nuclei (%): 71% and 66%
  Population Hoechst High Intensity Objects (%): 0%
  Population Membrane Permeable-Phenotype (%): 4%
  Population Mitochondria Different-Phenotype (%): 3% and 6%
  Population Mitotic Cells (%): 39% and 45%
  Population Normal (%): 100% and 99%
  Population Pyknosed Nuclei (%): 18% and 20%
  Population Tubulin-Different-Phenotype (%): 27% and 30%
  Total Cell Count: 176 and 216
[1]; [8]
  Population Apoptotic (%): 66% and 47%
  Population Fragmented Nuclei (%): 8% and 14%
  Population Healthy Nuclei (%): 73% and 61%
  Population Hoechst High Intensity Objects (%): 0%
  Population Membrane Permeable-Phenotype (%): 1% and 7%
  Population Mitochondria Different-Phenotype (%): 0%
  Population Mitotic Cells (%): 33% and 52%
  Population Normal (%): 100%
  Population Pyknosed Nuclei (%): 18% and 23%
  Population Tubulin-Different-Phenotype (%): 10% and 12%
  Total Cell Count: 229 and 214
[1]; [9]
  Population Apoptotic (%): 64% and 75%
  Population Fragmented Nuclei (%): 9% and 12%
  Population Healthy Nuclei (%): 72% and 70%
  Population Hoechst High Intensity Objects (%): 0%
  Population Membrane Permeable-Phenotype (%): 0% and 1%
  Population Mitochondria Different-Phenotype (%): 3% and 5%
  Population Mitotic Cells (%): 35% and 24%
  Population Normal (%): 99% and 100%
  Population Pyknosed Nuclei (%): 18% and 16%
  Population Tubulin-Different-Phenotype (%): 35% and 25%
  Total Cell Count: 173 and 226
[2]; [4]
  Population Apoptotic (%): 58% and 48%
  Population Fragmented Nuclei (%): 5% and 4%
  Population Healthy Nuclei (%): 81% and 79%
  Population Hoechst High Intensity Objects (%): 7% and 6%
  Population Membrane Permeable-Phenotype (%): 2% and 5%
  Population Mitochondria Different-Phenotype (%): 13% and 17%
  Population Mitotic Cells (%): 41% and 51%
  Population Normal (%): 92% and 93%
  Population Pyknosed Nuclei (%): 12% and 16%
  Population Tubulin-Different-Phenotype (%): 50% and 48%
  Total Cell Count: 523 and 568
[2]; [5]
  Population Apoptotic (%): 42% and 52%
  Population Fragmented Nuclei (%): 3% and 2%
  Population Healthy Nuclei (%): 82% and 80%
  Population Hoechst High Intensity Objects (%): 5%
  Population Membrane Permeable-Phenotype (%): 5% and 3%
  Population Mitochondria Different-Phenotype (%): 34% and 29%
  Population Mitotic Cells (%): 57% and 47%
  Population Normal (%): 94%
  Population Pyknosed Nuclei (%): 14% and 17%
  Population Tubulin-Different-Phenotype (%): 79% and 82%
  Total Cell Count: 570 and 542
[2]; [6]
  Population Apoptotic (%): 54% and 36%
  Population Fragmented Nuclei (%): 5% and 6%
  Population Healthy Nuclei (%): 83% and 85%
  Population Hoechst High Intensity Objects (%): 7% and 6%
  Population Membrane Permeable-Phenotype (%): 3% and 5%
  Population Mitochondria Different-Phenotype (%): 6% and 4%
  Population Mitotic Cells (%): 45% and 63%
  Population Normal (%): 92% and 93%
  Population Pyknosed Nuclei (%): 10% and 8%
  Population Tubulin-Different-Phenotype (%): 33% and 26%
  Total Cell Count: 845 and 846
[2]; [7]
  Population Apoptotic (%): 46% and 53%
  Population Fragmented Nuclei (%): 3% and 4%
  Population Healthy Nuclei (%): 84% and 83%
  Population Hoechst High Intensity Objects (%): 5%
  Population Membrane Permeable-Phenotype (%): 3% and 1%
  Population Mitochondria Different-Phenotype (%): 31% and 20%
  Population Mitotic Cells (%): 53% and 46%
  Population Normal (%): 94%
  Population Pyknosed Nuclei (%): 11% and 12%
  Population Tubulin-Different-Phenotype (%): 69% and 64%
  Total Cell Count: 762 and 740
[2]; [8]
  Population Apoptotic (%): 16% and 24%
  Population Fragmented Nuclei (%): 12% and 11%
  Population Healthy Nuclei (%): 83% and 84%
  Population Hoechst High Intensity Objects (%): 7%
  Population Membrane Permeable-Phenotype (%): 5% and 4%
  Population Mitochondria Different-Phenotype (%): 0%
  Population Mitotic Cells (%): 83% and 75%
  Population Normal (%): 92%
  Population Pyknosed Nuclei (%): 3%
  Population Tubulin-Different-Phenotype (%): 12% and 11%
  Total Cell Count: 2086 and 2004
[2]; [9]
  Population Apoptotic (%): 26% and 38%
  Population Fragmented Nuclei (%): 9% and 7%
  Population Healthy Nuclei (%): 85% and 86%
  Population Hoechst High Intensity Objects (%): 7% and 8%
  Population Membrane Permeable-Phenotype (%): 3% and 1%
  Population Mitochondria Different-Phenotype (%): 9%
  Population Mitotic Cells (%): 73% and 61%
  Population Normal (%): 92% and 91%
  Population Pyknosed Nuclei (%): 5%
  Population Tubulin-Different-Phenotype (%): 48% and 46%
  Total Cell Count: 1391 and 1324
[3]; [4]
  Population Apoptotic (%): 75% and 100%
  Population Healthy Nuclei (%): 84% and 54%
  Population Hoechst High Intensity Objects (%): 0%
  Population Membrane Permeable-Phenotype (%): 2% and 8%
  Population Mitochondria Different-Phenotype (%): 3% and 0%
  Population Mitotic Cells (%): 25% and 0%
  Population Normal (%): 100%
  Population Pyknosed Nuclei (%): 10% and 22%
  Population Tubulin-Different-Phenotype (%): 76% and 50%
[3]; [5]
  Population Apoptotic (%): 50% and 51%
  Population Healthy Nuclei (%): 65% and 78%
  Population Hoechst High Intensity Objects (%): 0%
  Population Membrane Permeable-Phenotype (%): 10% and 4%
  Population Mitochondria Different-Phenotype (%): 10% and 5%
  Population Mitotic Cells (%): 50% and 48%
  Population Normal (%): 100%
  Population Pyknosed Nuclei (%): 6% and 16%
  Population Tubulin-Different-Phenotype (%): 26% and 34%
[3]; [6]
  Population Apoptotic (%): 100% and 86%
  Population Fragmented Nuclei (%): 10% and 3%
  Population Healthy Nuclei (%): 75% and 92%
  Population Hoechst High Intensity Objects (%): 0%
  Population Membrane Permeable-Phenotype (%): 0%
  Population Mitochondria Different-Phenotype (%): 4% and 0%
  Population Mitotic Cells (%): 0% and 13%
  Population Normal (%): 100%
  Population Pyknosed Nuclei (%): 14% and 4%
  Population Tubulin-Different-Phenotype (%): 57% and 76%
[3]; [7]
  Population Apoptotic (%): 66% and 75%
  Population Healthy Nuclei (%): 65% and 79%
  Population Hoechst High Intensity Objects (%): 0%
  Population Membrane Permeable-Phenotype (%): 0% and 5%
  Population Mitochondria Different-Phenotype (%): 14% and 9%
  Population Mitotic Cells (%): 33% and 24%
  Population Normal (%): 100%
  Population Pyknosed Nuclei (%): 9% and 15%
  Population Tubulin-Different-Phenotype (%): 47% and 45%
[3]; [8]
  Population Apoptotic (%): 75% and 73%
  Population Fragmented Nuclei (%): 11% and 3%
  Population Healthy Nuclei (%): 80% and 90%
  Population Hoechst High Intensity Objects (%): 0%
  Population Membrane Permeable-Phenotype (%): 2% and 1%
  Population Mitochondria Different-Phenotype (%): 2% and 0%
  Population Mitotic Cells (%): 25% and 26%
  Population Normal (%): 100%
  Population Pyknosed Nuclei (%): 7% and 6%
  Population Tubulin-Different-Phenotype (%): 76% and 84%
[3]; [9]
  Population Apoptotic (%): 66% and 72%
  Population Healthy Nuclei (%): 58% and 87%
  Population Hoechst High Intensity Objects (%): 0%
  Population Membrane Permeable-Phenotype (%): 11% and 3%
  Population Mitochondria Different-Phenotype (%): 14% and 4%
  Population Mitotic Cells (%): 33% and 27%
  Population Normal (%): 100%
  Population Pyknosed Nuclei (%): 26% and 9%
  Population Tubulin-Different-Phenotype (%): 40% and 49%
